# In ChEMBL document CHEMBL1136986, “Identification of anxiolytic/nonsedative agents among indol-3-ylglyoxylamides acting as functionally selective agonists at the gamma-aminobutyric acid-A (GABAA) alpha2 benzodiazepine receptor” (J Med Chem, 2009):
# Activity calls are given as the source filed them. The calls are words filed in the database; no cut-off is given here.
# Experiments:
# [1] = target: Gamma-aminobutyric acid receptor subunit alpha-2 (Rattus norvegicus, UniProt P18508+P23576+P63138); test: Displacement of [3H]flumazenil from rat GABA-A alpha-2-beta-2-gamma-2 receptor expressed in HEK293 cells; assay type: cell-based
# Outline: (§1)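 HEK293 membranes expressing rat α1β2γ2, α2β2γ2 or α5β3γ2, made in 10 mM potassium phosphate pH 7.4 (48000g, 4 °C) and resuspended with 100 mM KCl. Ki is mean ± SEM of three determinations in triplicate.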
# [2] = Displacement of [3H]flumazenil from Benzodiazepine receptor in bovine cerebral cortex membrane; assay type: cell membranes, Bos taurus
# [3] = target: GABA A receptor alpha-5/beta-3/gamma-2 (Rattus norvegicus, UniProt P18508+P19969+P63079); test: Displacement of [3H]flumazenil from rat GABA-A alpha-5-beta-3-gamma-2 receptor expressed in HEK293 cells; assay type: cell-based; outline: as §1
# [4] = target: GABA-A receptor; alpha-1/beta-2/gamma-2 (Rattus norvegicus, UniProt P18508+P62813+P63138); test: Displacement of [3H]flumazenil from rat GABA-A alpha-1-beta-2-gamma-2 receptor expressed in HEK293 cells; assay type: cell-based; outline: as §1
# Mus musculus [5] = test: Anxiolytic effect in CD1 mouse assessed as increase in number of transfers from lit to the dark area at 20 mg/kg, ip by light/dark box test; assay type: functional, organism-based; parameters: dose 20 mg/kg
# Outline: (§2)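 Male CD-1 mice (35-40 g), acclimatized 4 weeks to a reversed light cycle. […] Testing started 1 h later, with mouse placed in the lit chamber for a 5 min videotaped session.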
# Mus musculus [6] = test: Anxiolytic effect in CD1 mouse assessed as increase in time spent in white compartment at 20 mg/kg, ip by light/dark box test; assay type: functional, organism-based; parameters: dose 20 mg/kg; outline: as §2
# [7] = target: GABA-A receptor; alpha-1/beta-2/gamma-2 (Rattus norvegicus) (UniProt P18508+P62813+P63138); test: Agonist activity at rat GABA-A alpha-1-beta-2-gamma-2 receptor expressed in HEK293 cells assessed as increase in 36Cl- influx; assay type: functional, cell-based
# Outline: (§3)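 36Cl- uptake in HEK293 cells stably expressing rat α1β2γ2 or α2β2γ2, grown 3 days on polylysine-coated coverslips. Cells washed in HEPES/NaCl buffer pH 7.4, then dipped at room temperature into 36Cl- (2 µCi/mL) with drug, with or without GABA at EC20. Influx stopped after 8 s in ice-cold buffer with 0.1 mM picrotoxin. Result is % increase of EC20 GABA response, ≥5 independent experiments.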
# [8] = target: Gamma-aminobutyric acid receptor subunit alpha-2 (Rattus norvegicus) (UniProt P23576); test: Agonist activity at rat GABA-A alpha-2-beta-2-gamma-2 receptor expressed in HEK293 cells assessed as increase in 36Cl- influx; assay type: functional, cell-based; outline: as §3
# Mus musculus [9] = test: Toxicity in CD1 mouse assessed as sedative effect at 20 mg/kg, ip by light/dark box test; assay type: organism-based; parameters: dose 20 mg/kg, route intraperitoneal; conditions: in vivo; outline: as §2
# [10] = target: GABA A receptor alpha-5/beta-3/gamma-2 (Rattus norvegicus) (UniProt P18508+P19969+P63079); test: Displacement of [3H]flumazenil from rat GABA-A alpha-5-beta-3-gamma-2 receptor expressed in HEK293 cells at 10 uM; assay type: cell-based
# Outline: (§4)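 HEK293 membranes expressing rat α2β2γ2 or α5β3γ2 incubated with [3H]flumazenil 1-2 nM for 1 h at 4 °C, in 10 mM potassium phosphate pH 7.4 with 100 mM KCl. Compound tested at 10 µM.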
# Bos taurus = organism: Bos taurus; test: Displacement of [3H]flumazenil from Benzodiazepine receptor in bovine cerebral cortex membrane at 10 uM; assay type: cell membranes
# [11] = target: Gamma-aminobutyric acid receptor subunit alpha-2 (Rattus norvegicus) (UniProt P23576); test: Displacement of [3H]flumazenil from rat GABA-A alpha-2-beta-2-gamma-2 receptor expressed in HEK293 cells at 10 uM; assay type: cell-based; outline: as §4
# Mus musculus [12] = test: Anxiolytic effect in CD1 mouse assessed as increase in time spent in white compartment at 1.25 mg/kg, ip by light/dark box test; assay type: functional, organism-based; parameters: dose 1.25 mg/kg
# Outline: (§5)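 Male CD-1 albino mice (35-40 g), acclimatized 4 weeks to reversed 12 h light cycle, dosed ip in 1% carboxymethylcellulose vehicle; 1 h later placed in centre of lit chamber of light/dark box for 5 min, videotaped. Scored time in white compartment, lit/dark transfers, and rearings plus line crossings (activity) expressed per TW; n = 4-6, mean ± SEM versus vehicle.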
# Mus musculus [13] = test: Toxicity in CD1 mouse assessed as sedative effect at 1.25 mg/kg, ip by light/dark box test; assay type: organism-based; parameters: dose 1.25 mg/kg, route intraperitoneal; conditions: in vivo; outline: as §5
# Mus musculus [14] = test: Anxiolytic effect in CD1 mouse assessed as increase in number of transfers from lit to the dark area at 1.25 mg/kg, ip by light/dark box test; assay type: functional, organism-based; parameters: dose 1.25 mg/kg; outline: as §5
# Gamma-aminobutyric acid receptor subunit alpha-2 (Rattus norvegicus), sequence (P23576 whole entry): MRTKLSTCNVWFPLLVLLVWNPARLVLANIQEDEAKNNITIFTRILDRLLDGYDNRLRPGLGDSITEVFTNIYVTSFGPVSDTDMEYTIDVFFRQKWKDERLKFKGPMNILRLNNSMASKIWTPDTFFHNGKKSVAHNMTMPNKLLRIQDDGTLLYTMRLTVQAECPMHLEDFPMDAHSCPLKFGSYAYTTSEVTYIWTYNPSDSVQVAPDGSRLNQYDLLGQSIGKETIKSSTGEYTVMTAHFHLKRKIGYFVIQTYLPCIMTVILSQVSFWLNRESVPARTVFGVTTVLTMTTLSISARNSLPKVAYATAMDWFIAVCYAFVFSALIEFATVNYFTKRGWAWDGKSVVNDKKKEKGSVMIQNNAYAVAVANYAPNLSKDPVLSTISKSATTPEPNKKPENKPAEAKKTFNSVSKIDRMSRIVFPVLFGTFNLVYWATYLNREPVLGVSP
# Gamma-aminobutyric acid receptor subunit alpha-2, sequence (P23576 whole entry, one chain of several): as the sequence (P23576 whole entry) above
# GABA A receptor alpha-5/beta-3/gamma-2, sequence (P18508 whole entry): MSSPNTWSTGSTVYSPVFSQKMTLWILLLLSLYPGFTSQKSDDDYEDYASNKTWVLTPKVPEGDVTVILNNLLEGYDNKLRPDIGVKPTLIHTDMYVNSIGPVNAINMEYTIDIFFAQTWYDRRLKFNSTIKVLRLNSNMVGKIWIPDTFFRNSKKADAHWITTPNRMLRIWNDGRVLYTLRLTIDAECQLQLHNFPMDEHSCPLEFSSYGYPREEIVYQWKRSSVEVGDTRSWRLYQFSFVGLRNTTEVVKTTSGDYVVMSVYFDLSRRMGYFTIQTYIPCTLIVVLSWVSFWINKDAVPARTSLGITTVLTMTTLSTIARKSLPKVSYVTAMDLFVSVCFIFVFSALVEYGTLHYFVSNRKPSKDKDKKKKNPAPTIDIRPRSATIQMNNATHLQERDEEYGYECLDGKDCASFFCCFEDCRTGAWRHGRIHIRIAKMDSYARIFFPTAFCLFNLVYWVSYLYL
# GABA A receptor alpha-5/beta-3/gamma-2, sequence (P19969 whole entry): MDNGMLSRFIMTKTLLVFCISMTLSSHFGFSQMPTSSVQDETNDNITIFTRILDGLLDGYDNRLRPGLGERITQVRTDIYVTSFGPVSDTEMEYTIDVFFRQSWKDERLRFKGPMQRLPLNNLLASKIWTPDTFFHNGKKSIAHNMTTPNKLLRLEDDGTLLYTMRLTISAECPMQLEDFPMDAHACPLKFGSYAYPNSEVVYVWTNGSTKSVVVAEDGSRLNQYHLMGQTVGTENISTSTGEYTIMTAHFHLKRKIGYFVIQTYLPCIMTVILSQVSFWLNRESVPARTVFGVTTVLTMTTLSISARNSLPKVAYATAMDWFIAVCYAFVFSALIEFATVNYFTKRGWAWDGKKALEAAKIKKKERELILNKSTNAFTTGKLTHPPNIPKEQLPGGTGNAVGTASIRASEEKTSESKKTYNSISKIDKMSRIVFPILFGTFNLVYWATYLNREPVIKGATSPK
# GABA A receptor alpha-5/beta-3/gamma-2, sequence (P63079 whole entry): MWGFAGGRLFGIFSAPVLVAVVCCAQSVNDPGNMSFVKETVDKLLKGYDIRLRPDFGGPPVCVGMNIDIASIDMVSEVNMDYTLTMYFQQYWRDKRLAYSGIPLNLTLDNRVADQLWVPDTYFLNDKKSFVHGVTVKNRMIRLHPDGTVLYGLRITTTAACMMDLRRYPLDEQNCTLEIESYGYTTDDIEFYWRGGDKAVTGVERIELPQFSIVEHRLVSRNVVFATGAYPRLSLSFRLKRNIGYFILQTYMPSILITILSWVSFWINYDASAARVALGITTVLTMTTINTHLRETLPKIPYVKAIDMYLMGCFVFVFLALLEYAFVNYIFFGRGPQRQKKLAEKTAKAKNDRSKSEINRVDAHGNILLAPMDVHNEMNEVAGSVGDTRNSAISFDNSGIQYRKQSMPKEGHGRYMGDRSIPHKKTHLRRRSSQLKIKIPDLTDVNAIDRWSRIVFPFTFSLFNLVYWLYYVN
# GABA-A receptor; alpha-1/beta-2/gamma-2, sequence (P18508 whole entry): as the sequence (P18508 whole entry) above
# GABA-A receptor; alpha-1/beta-2/gamma-2, sequence (P62813 whole entry): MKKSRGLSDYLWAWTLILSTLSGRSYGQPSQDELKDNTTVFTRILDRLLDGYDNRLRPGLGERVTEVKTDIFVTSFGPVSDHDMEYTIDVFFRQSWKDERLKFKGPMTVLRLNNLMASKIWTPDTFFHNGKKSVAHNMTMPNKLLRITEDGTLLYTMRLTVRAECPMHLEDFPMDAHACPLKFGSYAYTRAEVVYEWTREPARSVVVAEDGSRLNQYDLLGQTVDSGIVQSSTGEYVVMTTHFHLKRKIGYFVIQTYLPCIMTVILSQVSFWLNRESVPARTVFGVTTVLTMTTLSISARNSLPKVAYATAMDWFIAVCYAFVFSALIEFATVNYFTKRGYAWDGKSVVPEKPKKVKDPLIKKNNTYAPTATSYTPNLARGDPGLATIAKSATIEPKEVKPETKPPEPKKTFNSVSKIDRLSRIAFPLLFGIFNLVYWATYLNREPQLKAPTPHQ
# GABA-A receptor; alpha-1/beta-2/gamma-2, sequence (P63138 whole entry): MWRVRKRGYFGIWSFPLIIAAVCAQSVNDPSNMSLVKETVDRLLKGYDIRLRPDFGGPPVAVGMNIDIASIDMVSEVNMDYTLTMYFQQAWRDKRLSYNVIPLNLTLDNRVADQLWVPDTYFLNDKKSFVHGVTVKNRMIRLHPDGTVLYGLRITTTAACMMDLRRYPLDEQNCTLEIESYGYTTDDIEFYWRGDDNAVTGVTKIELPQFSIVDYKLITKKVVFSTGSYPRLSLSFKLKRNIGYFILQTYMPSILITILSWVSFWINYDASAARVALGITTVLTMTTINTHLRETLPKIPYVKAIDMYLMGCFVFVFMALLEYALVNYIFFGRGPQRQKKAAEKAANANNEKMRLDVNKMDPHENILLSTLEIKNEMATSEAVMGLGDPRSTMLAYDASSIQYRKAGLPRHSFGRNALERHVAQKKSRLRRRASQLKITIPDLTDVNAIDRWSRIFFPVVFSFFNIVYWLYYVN
SMILES,Ki [1] [nM],Ki [2] [nM],Ki [4] [nM],further results
COc1ccc2c(c1)CCC2NC(=O)C(=O)c1c[nH]c2ccc([N+](=O)[O-])cc12 (racemic),231,13,28,Ki [3]: 252 nM
O=C(N[C@@H]1CCc2ccccc21)C(=O)c1c[nH]c2ccccc12,3100,675,,
O=C(N[C@@H]1CCc2ccccc21)C(=O)c1c[nH]c2ccc([N+](=O)[O-])cc12,85,28,,Activity (Mus musculus [5]): inactive; Activity (Mus musculus [6]): inactive; Activity [7]: 1%; Activity [8]: 48%
O=C(NCc1ccc(F)cc1)C(=O)c1c[nH]c2ccccc12,118,52,245,Activity (Mus musculus [9]): Non-toxic; Activity (Mus musculus [5]): Active; Activity (Mus musculus [6]): Active; Ki [3]: 163 nM; Activity [7]: 11%; Activity [8]: 85%
C[C@@H](NC(=O)C(=O)c1c[nH]c2ccccc12)c1ccccc1,1550,1310,,
Cc1ccc(-c2nc3ccc(C)cn3c2CC(=O)N(C)C)cc1 [ZOLPIDEM],,51,,
COc1ccc2c(c1)CCC2NC(=O)C(=O)c1c[nH]c2ccccc12 (racemic),690,636,246,inhibition [10]: 28%
O=C(NCc1ccc([N+](=O)[O-])cc1)C(=O)c1c[nH]c2ccc([N+](=O)[O-])cc12,2980,620,293,Ki [3]: 2220 nM
O=C(NCc1ccc([N+](=O)[O-])cc1)C(=O)c1c[nH]c2ccccc12,210,21,,
COc1ccc(CNC(=O)C(=O)c2c[nH]c3ccc([N+](=O)[O-])cc23)cc1,1650,53,,
O=C(NCc1ccc(F)cc1)C(=O)c1c[nH]c2ccc([N+](=O)[O-])cc12,,,,inhibition (Bos taurus): 24%
Cc1ccc2c(c1)CCC2NC(=O)C(=O)c1c[nH]c2ccccc12 (racemic),,,,inhibition (Bos taurus): 15%
Cc1ccc2c(c1)CCC2NC(=O)C(=O)c1c[nH]c2ccc([N+](=O)[O-])cc12 (racemic),,,,inhibition (Bos taurus): 2%
O=C(NC1CCc2cc(F)ccc21)C(=O)c1c[nH]c2ccccc12 (racemic),,2160,2050,inhibition [10]: 44%; inhibition [11]: 29%
O=C(NC1CCc2cc([N+](=O)[O-])ccc21)C(=O)c1c[nH]c2ccc([N+](=O)[O-])cc12 (racemic),513,178,200,Ki [3]: 749 nM
O=C(NCc1ccccc1)C(=O)c1c[nH]c2ccccc12,,120,,
O=C(NCc1ccccc1)C(=O)c1c[nH]c2ccc([N+](=O)[O-])cc12,,117,,
O=C(NC1CCc2cc([N+](=O)[O-])ccc21)C(=O)c1c[nH]c2ccccc12 (racemic),,,,inhibition (Bos taurus): 47%
C[C@@H](NC(=O)C(=O)c1c[nH]c2ccc([N+](=O)[O-])cc12)c1ccccc1,121,17,,Activity (Mus musculus [9]): Non-toxic; Activity (Mus musculus [5]): Active; Activity (Mus musculus [6]): Active; Activity [7]: 35%; Activity [8]: 79%
O=C(NC1CCc2cc(F)ccc21)C(=O)c1c[nH]c2ccc([N+](=O)[O-])cc12 (racemic),810,300,195,Ki [3]: 1420 nM
CN1C(=O)CN=C(c2ccccc2)c2cc(Cl)ccc21 [DIAZEPAM],,10,,Activity (Mus musculus [12]): Active; Activity (Mus musculus [13]): Non-toxic; Activity [8]: 81%; Activity (Mus musculus [14]): Active
COc1ccc(CNC(=O)C(=O)c2c[nH]c3ccccc23)cc1,1950,163,195,inhibition [10]: 30%
